ChEMBL document CHEMBL2177092, “Phosphoramidate ProTides of the anticancer agent FUDR successfully deliver the preformed bioactive monophosphate in cells and confer advantage over the parent nucleoside” (J Med Chem, 2011)

Tested on: L1210
Assay: Ratio of IC50 for Mycoplasma hyorhinis-infected mouse L1210 cells to IC50 for mouse L1210/0 cells after 48 hrs by cell counting
Assay type: functional
Conditions: not given
Procedure, shortened: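 Murine L1210/0 cells were compared with L1210/TK cells, selected for resistance to 5-bromo-2'-dUrd, and with L1210.Hyor cells, chronically infected with Mycoplasma hyorhinis. Cells were grown in DMEM with 10% FBS, 10 mM Hepes and 1 mM pyruvate at 37 °C and 5% CO2, then seeded at 60 000 cells/well with compound. They were Coulter-counted after 48 h. […] Mean of 2–4 experiments.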

| Compound | Ratio IC50 |
| --- | --- |
| CC(C)C[C@H](NP(=O)(OC[C@H]1O[C@@H](n2cc(F)c(=O)[nH]c2=O)C[C@@H]1O)Oc1ccccc1)C(=O)OCc1ccccc1 (mixture of isomers) | 3.2 |
| C[C@H](NP(=O)(OC[C@H]1O[C@@H](n2cc(F)c(=O)[nH]c2=O)C[C@@H]1O)Oc1cccc2ccccc12)C(=O)OCCC(C)(C)C (mixture of isomers) | 2.7 |
| CC(C)C[C@H](NP(=O)(OC[C@H]1O[C@@H](n2cc(F)c(=O)[nH]c2=O)C[C@@H]1O)Oc1cccc2ccccc12)C(=O)OCc1ccccc1 (mixture of isomers) | 1.7 |
| CCCCCOC(=O)C(C)(C)NP(=O)(OC[C@H]1O[C@@H](n2cc(F)c(=O)[nH]c2=O)C[C@@H]1O)Oc1cccc2ccccc12 (mixture of isomers) | 0.42 |
| CSCC[C@H](NP(=O)(OC[C@H]1O[C@@H](n2cc(F)c(=O)[nH]c2=O)C[C@@H]1O)Oc1cccc2ccccc12)C(=O)OCc1ccccc1 (mixture of isomers) | 3.7 |

Tested on: L1210
Assay: Cytostatic activity against Mycoplasma hyorhinis-infected mouse L1210 cells after 48 hrs by cell counting
Assay type: functional, cell-based
Conditions: L1210, 48 h
Procedure, shortened: (§1)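 Suspension leukemia cells in DMEM with 10% FBS, 10 mM Hepes and 1 mM sodium pyruvate at 37 °C under 5% CO2. Seeded at 60 000 cells/well with graded compound levels. Grown 48 h (L1210) or 72 h (CEM), then counted by Coulter counter. Mean ± SD of two to four independent experiments.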

| Compound | IC50 |
| --- | --- |
| CC(C)C[C@H](NP(=O)(OC[C@H]1O[C@@H](n2cc(F)c(=O)[nH]c2=O)C[C@@H]1O)Oc1ccccc1)C(=O)OCc1ccccc1 (mixture of isomers) | 170 nM |
| C[C@H](NP(=O)(OC[C@H]1O[C@@H](n2cc(F)c(=O)[nH]c2=O)C[C@@H]1O)Oc1cccc2ccccc12)C(=O)OCCC(C)(C)C (mixture of isomers) | 32 nM |
| CCCCCOC(=O)C(C)(C)NP(=O)(OC[C@H]1O[C@@H](n2cc(F)c(=O)[nH]c2=O)C[C@@H]1O)Oc1cccc2ccccc12 (mixture of isomers) | 19 nM |

Next, values leading:

| IC50 | Compound |
| --- | --- |
| 48 nM | CC(C)C[C@H](NP(=O)(OC[C@H]1O[C@@H](n2cc(F)c(=O)[nH]c2=O)C[C@@H]1O)Oc1cccc2ccccc12)C(=O)OCc1ccccc1 (mixture of isomers) |
| 200 nM | CSCC[C@H](NP(=O)(OC[C@H]1O[C@@H](n2cc(F)c(=O)[nH]c2=O)C[C@@H]1O)Oc1cccc2ccccc12)C(=O)OCc1ccccc1 (mixture of isomers) |

Tested on: HeLa
Assay: Cytostatic activity against human HeLa cells […] by cell counting
Assay type: functional, cell-based
Conditions: not given

| Compound | IC50 |
| --- | --- |
| CC(C)C[C@H](NP(=O)(OC[C@H]1O[C@@H](n2cc(F)c(=O)[nH]c2=O)C[C@@H]1O)Oc1ccccc1)C(=O)OCc1ccccc1 (mixture of isomers) | 67 nM |
| C[C@H](NP(=O)(OC[C@H]1O[C@@H](n2cc(F)c(=O)[nH]c2=O)C[C@@H]1O)Oc1cccc2ccccc12)C(=O)OCCC(C)(C)C (mixture of isomers) | 78 nM |
| CCCCCOC(=O)C(C)(C)NP(=O)(OC[C@H]1O[C@@H](n2cc(F)c(=O)[nH]c2=O)C[C@@H]1O)Oc1cccc2ccccc12 (mixture of isomers) | 120 nM |

Next, values leading:

| IC50 | Compound |
| --- | --- |
| 80 nM | CC(C)C[C@H](NP(=O)(OC[C@H]1O[C@@H](n2cc(F)c(=O)[nH]c2=O)C[C@@H]1O)Oc1cccc2ccccc12)C(=O)OCc1ccccc1 (mixture of isomers) |
| 87 nM | CSCC[C@H](NP(=O)(OC[C@H]1O[C@@H](n2cc(F)c(=O)[nH]c2=O)C[C@@H]1O)Oc1cccc2ccccc12)C(=O)OCc1ccccc1 (mixture of isomers) |

Tested on: HeLa
Assay: Cytostatic activity against thymidine-kinase deficient human HeLa cells […]
Assay type: functional, cell-based
Conditions: not given

| Compound | IC50 |
| --- | --- |
| CC(C)C[C@H](NP(=O)(OC[C@H]1O[C@@H](n2cc(F)c(=O)[nH]c2=O)C[C@@H]1O)Oc1ccccc1)C(=O)OCc1ccccc1 (mixture of isomers) | 5600 nM |
| C[C@H](NP(=O)(OC[C@H]1O[C@@H](n2cc(F)c(=O)[nH]c2=O)C[C@@H]1O)Oc1cccc2ccccc12)C(=O)OCCC(C)(C)C (mixture of isomers) | 1300 nM |
| CCCCCOC(=O)C(C)(C)NP(=O)(OC[C@H]1O[C@@H](n2cc(F)c(=O)[nH]c2=O)C[C@@H]1O)Oc1cccc2ccccc12 (mixture of isomers) | 2300 nM |

Continued, values first:

| IC50 | Compound |
| --- | --- |
| 9400 nM | CC(C)C[C@H](NP(=O)(OC[C@H]1O[C@@H](n2cc(F)c(=O)[nH]c2=O)C[C@@H]1O)Oc1cccc2ccccc12)C(=O)OCc1ccccc1 (mixture of isomers) |
| 8300 nM | CSCC[C@H](NP(=O)(OC[C@H]1O[C@@H](n2cc(F)c(=O)[nH]c2=O)C[C@@H]1O)Oc1cccc2ccccc12)C(=O)OCc1ccccc1 (mixture of isomers) |

Tested on: CCRF-CEM
Assay: Cytostatic activity against thymidine-kinase deficient human CEM cells after 72 hrs by cell counting
Assay type: functional, cell-based
Conditions: not given
Procedure, shortened: as §1

| Compound | IC50 |
| --- | --- |
| CC(C)C[C@H](NP(=O)(OC[C@H]1O[C@@H](n2cc(F)c(=O)[nH]c2=O)C[C@@H]1O)Oc1ccccc1)C(=O)OCc1ccccc1 (mixture of isomers) | 16000 nM |
| C[C@H](NP(=O)(OC[C@H]1O[C@@H](n2cc(F)c(=O)[nH]c2=O)C[C@@H]1O)Oc1cccc2ccccc12)C(=O)OCCC(C)(C)C (mixture of isomers) | 190 nM |
| CCCCCOC(=O)C(C)(C)NP(=O)(OC[C@H]1O[C@@H](n2cc(F)c(=O)[nH]c2=O)C[C@@H]1O)Oc1cccc2ccccc12 (mixture of isomers) | 5400 nM |

Now from value to compound:

| IC50 | Compound |
| --- | --- |
| 30000 nM | CC(C)C[C@H](NP(=O)(OC[C@H]1O[C@@H](n2cc(F)c(=O)[nH]c2=O)C[C@@H]1O)Oc1cccc2ccccc12)C(=O)OCc1ccccc1 (mixture of isomers) |
| 11000 nM | CSCC[C@H](NP(=O)(OC[C@H]1O[C@@H](n2cc(F)c(=O)[nH]c2=O)C[C@@H]1O)Oc1cccc2ccccc12)C(=O)OCc1ccccc1 (mixture of isomers) |

Tested on: CCRF-CEM
Assay: Cytostatic activity against human CEM/0 cells after 72 hrs by cell counting
Assay type: functional, cell-based
Conditions: not given
Procedure, shortened: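 Suspension leukemia cells in DMEM with 10% FBS, 10 mM Hepes and 1 mM sodium pyruvate at 37 °C under 5% CO2. Seeded at 60 000 cells/well with graded compound levels. Grown 48 h (L1210) or 72 h (CEM), then counted by Coulter counter. […] Mean ± SD of two to four independent experiments.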

| Compound | IC50 |
| --- | --- |
| CC(C)C[C@H](NP(=O)(OC[C@H]1O[C@@H](n2cc(F)c(=O)[nH]c2=O)C[C@@H]1O)Oc1ccccc1)C(=O)OCc1ccccc1 (mixture of isomers) | 240 nM |
| C[C@H](NP(=O)(OC[C@H]1O[C@@H](n2cc(F)c(=O)[nH]c2=O)C[C@@H]1O)Oc1cccc2ccccc12)C(=O)OCCC(C)(C)C (mixture of isomers) | 53 nM |
| CCCCCOC(=O)C(C)(C)NP(=O)(OC[C@H]1O[C@@H](n2cc(F)c(=O)[nH]c2=O)C[C@@H]1O)Oc1cccc2ccccc12 (mixture of isomers) | 140 nM |

Results, then the compound that gave them:

| IC50 | Compound |
| --- | --- |
| 130 nM | CC(C)C[C@H](NP(=O)(OC[C@H]1O[C@@H](n2cc(F)c(=O)[nH]c2=O)C[C@@H]1O)Oc1cccc2ccccc12)C(=O)OCc1ccccc1 (mixture of isomers) |
| 190 nM | CSCC[C@H](NP(=O)(OC[C@H]1O[C@@H](n2cc(F)c(=O)[nH]c2=O)C[C@@H]1O)Oc1cccc2ccccc12)C(=O)OCc1ccccc1 (mixture of isomers) |

Tested on: not listed separately
Assay: Cytostatic activity against mouse L1210/0 cells after 48 hrs by cell counting
Assay type: functional, cell-based
Conditions: L1210/0, 48 h
Procedure, shortened: as §1

| Compound | IC50 |
| --- | --- |
| CC(C)C[C@H](NP(=O)(OC[C@H]1O[C@@H](n2cc(F)c(=O)[nH]c2=O)C[C@@H]1O)Oc1ccccc1)C(=O)OCc1ccccc1 (mixture of isomers) | 54 nM |
| C[C@H](NP(=O)(OC[C@H]1O[C@@H](n2cc(F)c(=O)[nH]c2=O)C[C@@H]1O)Oc1cccc2ccccc12)C(=O)OCCC(C)(C)C (mixture of isomers) | 12 nM |
| CCCCCOC(=O)C(C)(C)NP(=O)(OC[C@H]1O[C@@H](n2cc(F)c(=O)[nH]c2=O)C[C@@H]1O)Oc1cccc2ccccc12 (mixture of isomers) | 45 nM |

Second part, the compound after the results:

| IC50 | Compound |
| --- | --- |
| 29 nM | CC(C)C[C@H](NP(=O)(OC[C@H]1O[C@@H](n2cc(F)c(=O)[nH]c2=O)C[C@@H]1O)Oc1cccc2ccccc12)C(=O)OCc1ccccc1 (mixture of isomers) |
| 54 nM | CSCC[C@H](NP(=O)(OC[C@H]1O[C@@H](n2cc(F)c(=O)[nH]c2=O)C[C@@H]1O)Oc1cccc2ccccc12)C(=O)OCc1ccccc1 (mixture of isomers) |

Tested on: L1210
Assay: Cytostatic activity against thymidine-kinase deficient mouse L1210 cells after 48 hrs by cell counting
Assay type: functional, cell-based
Conditions: L1210, 48 h
Procedure, shortened: as §1

| Compound | IC50 |
| --- | --- |
| CC(C)C[C@H](NP(=O)(OC[C@H]1O[C@@H](n2cc(F)c(=O)[nH]c2=O)C[C@@H]1O)Oc1ccccc1)C(=O)OCc1ccccc1 (mixture of isomers) | 2000 nM |
| C[C@H](NP(=O)(OC[C@H]1O[C@@H](n2cc(F)c(=O)[nH]c2=O)C[C@@H]1O)Oc1cccc2ccccc12)C(=O)OCCC(C)(C)C (mixture of isomers) | 62 nM |
| CCCCCOC(=O)C(C)(C)NP(=O)(OC[C@H]1O[C@@H](n2cc(F)c(=O)[nH]c2=O)C[C@@H]1O)Oc1cccc2ccccc12 (mixture of isomers) | 300 nM |

Results, then the compound that gave them:

| IC50 | Compound |
| --- | --- |
| 1500 nM | CC(C)C[C@H](NP(=O)(OC[C@H]1O[C@@H](n2cc(F)c(=O)[nH]c2=O)C[C@@H]1O)Oc1cccc2ccccc12)C(=O)OCc1ccccc1 (mixture of isomers) |
| 1900 nM | CSCC[C@H](NP(=O)(OC[C@H]1O[C@@H](n2cc(F)c(=O)[nH]c2=O)C[C@@H]1O)Oc1cccc2ccccc12)C(=O)OCc1ccccc1 (mixture of isomers) |
